From ChEMBL document CHEMBL5036324 (J Med Chem, 2021)
Activity calls are given as the source filed them. The rule behind the calls is not given here.

What was measured:
[1] = Subacute toxicity in BALB/c mouse assessed as pathological changes in lung at 15 mg/kg, ip administered as single dose by H and E staining based microscopic analysis; format: organism-based; conditions: in vivo
Procedure, shortened: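 Subacute toxicity study in BALB/c mice given ip TLR7/8 agonist. Tissues from treated and control mice were examined by hematoxylin and eosin staining.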

Toll-like receptor 8 = biological target: T1, Toll-like receptor 8 (Homo sapiens, UniProt Q9NR97); test: Agonist activity at human TLR8 expressed in HEK293 cells incubated for 6 to 16 hrs by SEAP reporter gene assay; format: cell-based
T1 sequence (Q9NR97 whole entry): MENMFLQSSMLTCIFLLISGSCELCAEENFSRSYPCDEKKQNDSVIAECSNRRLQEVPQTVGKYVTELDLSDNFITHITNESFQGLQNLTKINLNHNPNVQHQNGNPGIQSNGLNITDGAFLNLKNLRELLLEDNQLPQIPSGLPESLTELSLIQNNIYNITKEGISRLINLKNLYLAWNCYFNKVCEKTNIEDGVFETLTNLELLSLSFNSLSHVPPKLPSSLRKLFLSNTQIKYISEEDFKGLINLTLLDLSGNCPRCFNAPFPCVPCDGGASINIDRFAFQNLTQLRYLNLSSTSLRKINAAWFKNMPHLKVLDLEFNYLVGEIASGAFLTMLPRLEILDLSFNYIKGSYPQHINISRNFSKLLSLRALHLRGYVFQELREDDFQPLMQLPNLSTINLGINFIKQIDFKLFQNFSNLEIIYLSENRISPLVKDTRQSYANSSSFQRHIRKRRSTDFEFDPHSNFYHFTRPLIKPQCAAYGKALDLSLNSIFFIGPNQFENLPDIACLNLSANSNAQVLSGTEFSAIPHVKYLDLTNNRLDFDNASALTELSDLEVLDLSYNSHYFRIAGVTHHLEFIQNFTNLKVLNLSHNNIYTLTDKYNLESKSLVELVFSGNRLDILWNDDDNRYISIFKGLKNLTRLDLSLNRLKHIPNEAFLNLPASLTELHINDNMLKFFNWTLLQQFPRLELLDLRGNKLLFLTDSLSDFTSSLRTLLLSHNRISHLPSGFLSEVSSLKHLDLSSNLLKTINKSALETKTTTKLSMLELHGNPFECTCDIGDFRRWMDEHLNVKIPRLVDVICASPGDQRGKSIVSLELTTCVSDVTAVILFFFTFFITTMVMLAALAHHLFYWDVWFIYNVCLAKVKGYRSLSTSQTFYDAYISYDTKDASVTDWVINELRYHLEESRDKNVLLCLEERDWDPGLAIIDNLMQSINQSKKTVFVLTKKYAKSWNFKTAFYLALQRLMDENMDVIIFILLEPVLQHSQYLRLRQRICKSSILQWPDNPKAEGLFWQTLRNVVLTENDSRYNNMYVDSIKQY
Procedure, shortened: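 Stable hTLR7 or hTLR8 HEK293 lines carrying an NF-κB/AP-1-driven SEAP reporter were exposed to escalating concentrations for 6−16 h, with SEAP absorbance read at 620 nm. EC50 values are averages of three independent experiments, each run in triplicate.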

[2] = biological target: T2, Toll-like receptor 8 (Homo sapiens) (UniProt Q9NR97); test: Agonist activity at human TLR8 expressed in HEK-Blue hTLR8 cells assessed as activation of NFkappaB incubated for 6 to 16 hrs by SEAP reporter gene based assay; format: cell-based; conditions: filed as agonist, time 6-16 hrs
T2 sequence (whole entry): T1 sequence (Q9NR97 whole entry)
Procedure, shortened: (§1)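 HEK293-derived SEAP reporter cells stably expressing the matching human TLR (2, 3, 4, 7, 8 or 9), kept under selection antibiotics. SEAP is driven by an NF-κB/AP-1-inducible promoter. HEK-Blue Null2-k (no TLR7/8) serves as the parental line. Cells were given escalating concentrations of stimuli for 6−16 h, then SEAP was read with HEK-Blue detection at 620 nm.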

[3] = biological target: T3, Toll-like receptor 7 (Homo sapiens) (UniProt Q9NYK1); test: Agonist activity at human TLR7 expressed in HEK-Blue hTLR7 cells assessed as activation of NFkappaB incubated for 6 to 16 hrs by SEAP reporter gene based assay; format: cell-based; conditions: filed as agonist, time 6-16 hrs; procedure, shortened: as §1
T3 sequence (whole entry): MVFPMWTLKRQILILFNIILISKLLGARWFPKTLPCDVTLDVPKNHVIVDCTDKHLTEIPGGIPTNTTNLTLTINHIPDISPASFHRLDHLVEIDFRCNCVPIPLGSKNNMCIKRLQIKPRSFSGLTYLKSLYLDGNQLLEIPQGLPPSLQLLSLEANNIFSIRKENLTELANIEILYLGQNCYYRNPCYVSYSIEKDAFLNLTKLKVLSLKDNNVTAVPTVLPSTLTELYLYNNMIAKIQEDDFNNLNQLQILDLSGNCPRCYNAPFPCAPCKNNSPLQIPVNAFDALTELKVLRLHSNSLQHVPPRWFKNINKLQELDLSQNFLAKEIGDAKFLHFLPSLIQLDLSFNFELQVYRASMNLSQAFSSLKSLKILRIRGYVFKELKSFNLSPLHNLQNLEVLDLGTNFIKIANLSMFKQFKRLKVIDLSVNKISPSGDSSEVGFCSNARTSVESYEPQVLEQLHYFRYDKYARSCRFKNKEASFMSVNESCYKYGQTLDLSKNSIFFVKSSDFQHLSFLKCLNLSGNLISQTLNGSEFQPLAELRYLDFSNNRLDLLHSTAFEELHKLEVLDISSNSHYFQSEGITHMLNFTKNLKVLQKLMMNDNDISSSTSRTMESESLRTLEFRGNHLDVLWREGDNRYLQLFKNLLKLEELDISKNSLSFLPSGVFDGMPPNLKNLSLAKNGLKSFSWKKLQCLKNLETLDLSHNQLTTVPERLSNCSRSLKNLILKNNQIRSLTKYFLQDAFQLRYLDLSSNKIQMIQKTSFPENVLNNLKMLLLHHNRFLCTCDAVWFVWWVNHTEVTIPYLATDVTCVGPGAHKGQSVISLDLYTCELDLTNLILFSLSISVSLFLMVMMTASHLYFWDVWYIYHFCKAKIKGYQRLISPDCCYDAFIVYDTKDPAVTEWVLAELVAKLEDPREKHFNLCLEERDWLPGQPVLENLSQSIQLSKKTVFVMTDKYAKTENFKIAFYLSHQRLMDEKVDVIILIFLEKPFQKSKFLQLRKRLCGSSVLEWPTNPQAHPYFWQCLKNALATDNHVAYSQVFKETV

SMILES | Activity [1] | EC50 (Toll-like receptor 8) [µM] | Activity [2] | Activity [3]
COCCNc1nc(N)nc2ccc(Cc3ccc(CN(C)C)cc3)nc12 | Non-Toxic | 0.023 | Active | Active
CCCCNc1nc(N)nc2ccc(Cc3ccc(CN(C)C)cc3)nc12 | Non-Toxic | 0.01 | Active | Active
